This is an account of results in ChEMBL document CHEMBL4765230, “Discovery of Orally Efficacious Phosphoinositide 3-Kinase δ Inhibitors with Improved Metabolic Stability” (J Med Chem, 2016).

Data set [1] has as its target PI3-kinase p110-delta/p85-alpha (Homo sapiens, UniProt O00329). Kind of data set: Inhibition of human full length PI3K p110delta/p85alpha using […] as substrate measured after 30 mins by TR-FRET assay. Type of data set: protein-complex assay. A general note: TR-FRET usually uses a lanthanide donor and a delayed reading to cut background.

Data set [2] addresses PI3-kinase p110-alpha/p85-alpha (Homo sapiens, UniProt P42336). Nature of the data set: Inhibition of human full length PI3K p110alpha/p85alpha using […] as substrate measured after 30 mins by TR-FRET assay. It is filed as protein-complex assay.
In a further data set the target is PI3K p110 beta/p85 alpha (Homo sapiens, UniProt P42338). Nature of the data set: Inhibition of recombinant human full-length N-terminal His-tagged PI3K p110beta/p85alpha using […] as substrate measured after 30 mins by TR-FRET assay. It is filed as protein-complex assay.
For data set [3], the target named is Phosphatidylinositol 4,5-bisphosphate 3-kinase catalytic subunit gamma isoform (Homo sapiens, UniProt P48736). Nature of the data set: Inhibition of human full length PI3K p110gamma using […] as substrate measured after 30 mins by TR-FRET assay.
The nature of data set [4]: Thermal stability of compound assessed as half life at 40 degreeC measured over 72 hrs by HPLC analysis. Type of data set: physicochemical.
Data set [5] is described as follows: Chemical stability of the compound at pH 2 phosphate buffer assessed as time required for 50% hydrolytic degradation at 100 ug/ml and 40 degreeC by UPLC-UV analysis. Type of data set: physicochemical. Conditions: dose 100 µg/ml, read-out: Time (converted). The gist of the method: (§1)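 Compound diluted from acetonitrile or DMSO stock to 100 μg/mL final in 50 mM phosphate buffer, pH 2 (or pH 7), ionic strength 0.15 M NaCl, 40 °C in autosampler. Timed injections analysed by reverse-phase UPLC-UV (220 nm); pseudo-first-order kobs from ln c vs time; t50 and t90 calculated.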

Data set [6] in a line: Chemical stability of the compound at pH 2 phosphate buffer assessed as time required for 90% hydrolytic degradation at 100 ug/ml and 40 degreeC by UPLC-UV analysis. It is filed as physicochemical. Conditions: in the assay text read “10% hydrolytic degradation” for “90% hydrolytic degradation”, dose 100 µg/ml. The gist of the method: as §1
The nature of data set [7]: Chemical stability assessed as time taken for hydrolytic degradation at pH 2. Type of data set: physicochemical. The note with it: buffer. The gist of the method: as §1
The nature of data set [8]: Clearance in rat at 1 mg/kg, iv. It is filed as ADME, organism-based. The note with it: in vivo.
Data set [9] is described as follows: Drug degradation assessed as acid-mediated compound hydrolysis at 40 degreeC measured at 3 hrs. Type of data set: physicochemical. Conditions: read-out: Drug degradation. The essentials: as §1
Data set [10] addresses T1, Phosphatidylinositol 4,5-bisphosphate 3-kinase catalytic subunit delta isoform (Homo sapiens, UniProt O00329).
T1 sequence (O00329 whole entry): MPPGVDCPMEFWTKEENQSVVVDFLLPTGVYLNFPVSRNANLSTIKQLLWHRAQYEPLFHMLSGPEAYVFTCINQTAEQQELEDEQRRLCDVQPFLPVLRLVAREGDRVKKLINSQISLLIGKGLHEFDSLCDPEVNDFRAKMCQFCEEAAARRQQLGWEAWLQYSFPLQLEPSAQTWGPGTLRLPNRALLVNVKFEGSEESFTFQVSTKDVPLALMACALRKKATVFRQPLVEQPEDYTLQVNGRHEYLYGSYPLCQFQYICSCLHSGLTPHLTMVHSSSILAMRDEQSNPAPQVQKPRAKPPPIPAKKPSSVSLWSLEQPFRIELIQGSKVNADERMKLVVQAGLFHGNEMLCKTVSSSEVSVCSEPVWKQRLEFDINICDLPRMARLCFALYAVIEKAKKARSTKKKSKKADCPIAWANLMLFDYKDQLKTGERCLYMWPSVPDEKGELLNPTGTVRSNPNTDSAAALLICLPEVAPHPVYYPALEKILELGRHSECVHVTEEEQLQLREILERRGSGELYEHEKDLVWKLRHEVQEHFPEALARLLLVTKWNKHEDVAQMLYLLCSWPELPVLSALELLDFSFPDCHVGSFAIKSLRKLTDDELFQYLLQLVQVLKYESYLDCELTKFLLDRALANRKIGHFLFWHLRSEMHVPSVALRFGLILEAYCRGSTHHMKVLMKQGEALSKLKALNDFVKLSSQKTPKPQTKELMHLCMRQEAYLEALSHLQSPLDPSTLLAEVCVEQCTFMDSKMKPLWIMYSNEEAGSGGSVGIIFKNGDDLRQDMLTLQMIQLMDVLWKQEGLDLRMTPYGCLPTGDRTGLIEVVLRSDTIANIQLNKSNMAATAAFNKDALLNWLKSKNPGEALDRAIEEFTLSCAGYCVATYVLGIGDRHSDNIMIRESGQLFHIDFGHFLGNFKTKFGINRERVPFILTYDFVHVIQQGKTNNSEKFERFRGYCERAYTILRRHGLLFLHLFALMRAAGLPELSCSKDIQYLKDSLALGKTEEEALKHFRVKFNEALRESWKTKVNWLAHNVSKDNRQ
Nature of the data set: Inhibition of PI3Kdelta in human whole blood assessed as reduction in anti-FCepsilonR1 mAb-stimulated basophil activation preincubated for 60 mins followed by anti-FCepsilonR1 mAb stimulation and measured after 25 mins by flow cytometry analysis. Type of data set: tissue-based. In general terms: In flow cytometry, cells or beads pass a laser one at a time.

Data set [11] in a line: Clearance in dog at 1 mg/kg, iv. Type of data set: ADME, organism-based, Canis lupus familiaris. Conditions: in vivo.
A short description of data set [12]: Volume of distribution at steady state in rat at 1 mg/kg, iv. The note with it: in vivo, read-out: Vdss. Type of data set: ADME, organism-based. The essentials:
(§2)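 Rats and dog received 1 mg/kg intravenously, formulated in 12% w/v Captisol in water. Volume of distribution was taken at steady state from the iv plasma profile. Three animals per dosing route.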

The nature of data set [13]: Volume of distribution at steady state in dog at 1 mg/kg, iv. It is filed as ADME, organism-based, Canis lupus familiaris. Conditions: in vivo, read-out: Vdss. The gist of the method:
as §2

The nature of data set [14]: Oral bioavailability in rat at 5 mg/kg. It is filed as ADME, organism-based. Conditions: in vivo.
Data set [15] in a line: Selectivity index, ratio of IC50 for inhibition of recombinant human full-length N-terminal His-tagged PI3K p110beta/p85alpha to IC50 for inhibition of human full length PI3K p110delta/p85alpha.
Data set [16] in a line: Clearance in cynomolgus monkey at 1 mg/kg, iv. Type of data set: ADME, organism-based, Macaca fascicularis. Conditions: in vivo.
Data set [17] in a line: Volume of distribution at steady state in cynomolgus monkey at 1 mg/kg, iv. It is filed as ADME, organism-based, Macaca fascicularis. Conditions: in vivo, read-out: Vdss.
Data set [18] in a line: Half life in rat at 1 mg/kg, iv. It is filed as ADME, organism-based. Conditions: in vivo.
Data set [19] in a line: Half life in dog at 1 mg/kg, iv. Type of data set: ADME, organism-based, Canis lupus familiaris. The note with it: in vivo.
The nature of data set [20]: Half life in cynomolgus monkey at 1 mg/kg, iv. Type of data set: ADME, organism-based, Macaca fascicularis. Conditions: in vivo.
Data set [21] in a line: Selectivity index, ratio of IC50 for inhibition of human full length PI3K p110alpha/p85alpha to IC50 for inhibition of human full length PI3K p110delta/p85alpha.
A short description of data set [22]: Selectivity index, ratio of IC50 for inhibition of human full length PI3K p110gamma to IC50 for inhibition of human full length PI3K p110delta/p85alpha.

PI3K p110 beta/p85 alpha, sequence (P27986 whole entry, canonical isoform): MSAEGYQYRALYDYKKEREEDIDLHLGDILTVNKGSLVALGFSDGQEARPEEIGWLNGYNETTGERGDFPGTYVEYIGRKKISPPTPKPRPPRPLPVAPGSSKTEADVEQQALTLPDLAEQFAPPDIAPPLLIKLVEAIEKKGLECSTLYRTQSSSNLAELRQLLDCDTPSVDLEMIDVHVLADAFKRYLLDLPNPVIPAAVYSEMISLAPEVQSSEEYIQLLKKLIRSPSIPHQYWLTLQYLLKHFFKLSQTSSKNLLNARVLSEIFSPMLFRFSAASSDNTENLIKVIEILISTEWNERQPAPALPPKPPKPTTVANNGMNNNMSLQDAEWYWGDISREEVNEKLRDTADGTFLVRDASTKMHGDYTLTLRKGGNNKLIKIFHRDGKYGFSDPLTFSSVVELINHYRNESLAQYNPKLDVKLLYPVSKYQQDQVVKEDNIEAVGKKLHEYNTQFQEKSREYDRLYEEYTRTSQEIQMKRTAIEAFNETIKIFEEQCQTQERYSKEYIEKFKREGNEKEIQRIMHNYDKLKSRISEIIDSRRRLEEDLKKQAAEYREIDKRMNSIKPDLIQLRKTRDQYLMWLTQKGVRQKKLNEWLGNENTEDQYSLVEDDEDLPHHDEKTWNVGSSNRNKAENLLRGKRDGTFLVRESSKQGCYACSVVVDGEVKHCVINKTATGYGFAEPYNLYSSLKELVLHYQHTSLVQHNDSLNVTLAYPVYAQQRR
PI3K p110 beta/p85 alpha, sequence (P42338 whole entry, canonical isoform): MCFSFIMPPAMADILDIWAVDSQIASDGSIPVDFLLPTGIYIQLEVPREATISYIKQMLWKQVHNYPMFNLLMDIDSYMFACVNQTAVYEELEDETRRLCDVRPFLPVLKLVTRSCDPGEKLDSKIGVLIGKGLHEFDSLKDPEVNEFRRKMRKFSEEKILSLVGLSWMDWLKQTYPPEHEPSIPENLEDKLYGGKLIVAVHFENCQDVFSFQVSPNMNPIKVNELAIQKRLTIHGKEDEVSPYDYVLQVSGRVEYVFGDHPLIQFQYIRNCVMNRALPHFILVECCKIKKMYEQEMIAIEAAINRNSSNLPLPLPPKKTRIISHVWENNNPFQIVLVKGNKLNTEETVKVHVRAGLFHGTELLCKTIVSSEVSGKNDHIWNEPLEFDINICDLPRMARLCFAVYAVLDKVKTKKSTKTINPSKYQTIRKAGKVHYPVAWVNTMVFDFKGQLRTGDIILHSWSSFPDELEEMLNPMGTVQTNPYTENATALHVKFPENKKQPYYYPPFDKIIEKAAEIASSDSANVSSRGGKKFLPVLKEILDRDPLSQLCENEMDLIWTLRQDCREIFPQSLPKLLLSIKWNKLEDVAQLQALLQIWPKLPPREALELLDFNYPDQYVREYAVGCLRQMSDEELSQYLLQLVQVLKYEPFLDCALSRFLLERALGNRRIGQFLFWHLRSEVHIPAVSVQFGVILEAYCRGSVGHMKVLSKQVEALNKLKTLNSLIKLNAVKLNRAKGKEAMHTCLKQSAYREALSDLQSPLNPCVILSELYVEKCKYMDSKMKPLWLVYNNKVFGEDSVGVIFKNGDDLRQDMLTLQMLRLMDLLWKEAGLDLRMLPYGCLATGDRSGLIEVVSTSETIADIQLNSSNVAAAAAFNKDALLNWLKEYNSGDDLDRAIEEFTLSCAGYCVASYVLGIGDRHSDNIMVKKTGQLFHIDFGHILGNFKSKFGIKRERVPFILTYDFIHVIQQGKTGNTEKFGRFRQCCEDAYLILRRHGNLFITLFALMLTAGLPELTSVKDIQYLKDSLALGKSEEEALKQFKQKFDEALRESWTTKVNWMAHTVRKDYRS
PI3-kinase p110-alpha/p85-alpha, sequence (P27986 whole entry): as the sequence (P27986 whole entry, canonical isoform) above
PI3-kinase p110-alpha/p85-alpha, sequence (P42336 whole entry): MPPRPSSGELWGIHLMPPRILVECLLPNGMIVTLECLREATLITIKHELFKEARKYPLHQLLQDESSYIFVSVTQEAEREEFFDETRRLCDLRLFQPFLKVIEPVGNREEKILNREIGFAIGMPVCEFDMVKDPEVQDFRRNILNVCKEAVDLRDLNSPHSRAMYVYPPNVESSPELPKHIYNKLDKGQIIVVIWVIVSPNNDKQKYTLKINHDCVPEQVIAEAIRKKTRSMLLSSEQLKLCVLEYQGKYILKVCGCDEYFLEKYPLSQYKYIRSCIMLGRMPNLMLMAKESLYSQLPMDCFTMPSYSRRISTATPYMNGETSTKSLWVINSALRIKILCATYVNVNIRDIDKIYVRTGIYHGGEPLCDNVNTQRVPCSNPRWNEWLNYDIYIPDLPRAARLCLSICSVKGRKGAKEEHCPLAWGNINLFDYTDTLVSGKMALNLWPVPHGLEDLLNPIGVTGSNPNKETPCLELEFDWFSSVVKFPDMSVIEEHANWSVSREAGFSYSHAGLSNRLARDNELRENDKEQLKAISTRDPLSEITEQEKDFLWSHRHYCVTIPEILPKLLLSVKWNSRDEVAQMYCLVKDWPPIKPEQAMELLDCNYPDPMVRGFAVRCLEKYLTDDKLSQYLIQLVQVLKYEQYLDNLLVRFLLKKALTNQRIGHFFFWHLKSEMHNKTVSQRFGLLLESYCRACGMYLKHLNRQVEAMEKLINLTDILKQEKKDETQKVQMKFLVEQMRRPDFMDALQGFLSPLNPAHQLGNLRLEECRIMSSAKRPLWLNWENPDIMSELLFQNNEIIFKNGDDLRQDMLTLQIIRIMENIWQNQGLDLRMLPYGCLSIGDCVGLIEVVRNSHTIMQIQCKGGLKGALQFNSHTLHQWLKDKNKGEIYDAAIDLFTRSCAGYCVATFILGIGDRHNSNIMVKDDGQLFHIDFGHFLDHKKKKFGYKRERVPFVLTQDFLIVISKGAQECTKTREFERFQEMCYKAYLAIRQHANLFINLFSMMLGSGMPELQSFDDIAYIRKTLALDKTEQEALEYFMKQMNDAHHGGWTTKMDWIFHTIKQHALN
Phosphatidylinositol 4,5-bisphosphate 3-kinase catalytic subunit gamma isoform, sequence (P48736 whole entry, canonical isoform): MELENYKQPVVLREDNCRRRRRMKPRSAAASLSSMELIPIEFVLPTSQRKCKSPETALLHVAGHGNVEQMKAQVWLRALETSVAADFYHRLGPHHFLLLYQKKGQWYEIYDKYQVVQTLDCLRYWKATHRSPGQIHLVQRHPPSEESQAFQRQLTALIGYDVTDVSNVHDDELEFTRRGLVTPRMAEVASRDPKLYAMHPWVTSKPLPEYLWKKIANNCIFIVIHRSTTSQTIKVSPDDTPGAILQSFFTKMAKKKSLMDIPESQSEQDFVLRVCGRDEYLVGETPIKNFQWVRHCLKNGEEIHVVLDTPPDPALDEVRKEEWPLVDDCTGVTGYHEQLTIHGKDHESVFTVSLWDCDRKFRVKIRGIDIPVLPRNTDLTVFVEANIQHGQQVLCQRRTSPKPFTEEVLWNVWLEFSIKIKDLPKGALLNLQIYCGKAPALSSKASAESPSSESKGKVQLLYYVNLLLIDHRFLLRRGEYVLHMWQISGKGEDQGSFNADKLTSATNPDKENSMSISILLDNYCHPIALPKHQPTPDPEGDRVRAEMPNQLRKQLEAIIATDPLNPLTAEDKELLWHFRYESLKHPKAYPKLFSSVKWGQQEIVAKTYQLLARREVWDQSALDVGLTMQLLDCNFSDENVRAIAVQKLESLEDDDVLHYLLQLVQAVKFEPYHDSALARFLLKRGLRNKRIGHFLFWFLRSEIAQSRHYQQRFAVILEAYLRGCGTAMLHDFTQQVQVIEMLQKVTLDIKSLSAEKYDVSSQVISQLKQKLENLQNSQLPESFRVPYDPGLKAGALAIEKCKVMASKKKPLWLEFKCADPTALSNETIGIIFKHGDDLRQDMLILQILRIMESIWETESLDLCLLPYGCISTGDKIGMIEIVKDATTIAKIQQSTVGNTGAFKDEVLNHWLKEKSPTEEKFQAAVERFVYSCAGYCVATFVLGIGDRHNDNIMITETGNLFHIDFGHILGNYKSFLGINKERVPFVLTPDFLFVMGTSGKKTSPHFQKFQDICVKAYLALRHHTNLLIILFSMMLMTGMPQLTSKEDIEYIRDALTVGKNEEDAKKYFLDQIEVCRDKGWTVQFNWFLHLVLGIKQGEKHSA
PI3-kinase p110-delta/p85-alpha, sequence (P27986 whole entry, one chain of several): as the sequence (P27986 whole entry, canonical isoform) above

As usually defined, the IC50 is the concentration that gives 50% inhibition. With `Cc1c(F)cncc1-n1c([C@H](C)Nc2nc(N)nc(N)c2C#N)nc2cccc(Cl)c2c1=O` (stereo in doubt; 27), the concentration for half-maximal inhibition (IC50) in [1] was 0.3 nM; in [2], 1200 nM; on PI3K p110 beta/p85 alpha it was 120 nM; in [3] it was 25 nM. Moreover, the half-life in data set [4] is 1750 h. Besides, the half-life at 100 ug/ml in data set [5] was 30 h. Moreover, the Time in [6] is 4.6 h; in [7], > 3 h.

Broadly, the clearance is the volume of plasma or blood freed of the substance per unit of time. By EC50 is commonly meant the concentration needed to bring the measured effect to its halfway point. For orientation: bioavailability means the share of a dose that reaches the circulation, judged against a reference dose that is usually intravenous. As to `C[C@H](Nc1nc(N)nc(N)c1C#N)c1nc2c(F)ccc(Cl)c2c(=O)n1-c1cccnc1`, the clearance in data set [8] was 26.7 mL/min/kg; in [11] it was 3.5 mL/min/kg. Moreover, the IC50 in [2] was 770 nM; on PI3K p110 beta/p85 alpha it was 46 nM; in data set [3], 51 nM. Further, in [9], the degraded at 3 h was 10%. In [10], the EC50 turned out to be 0.5 nM. Also, the results for the Vd in data set [12] and in data set [13] were 3.2 L/kg and 0.51 L/kg, respectively. Moreover, the bioavailability in data set [14] worked out at 24%. In addition, the half-life at 100 ug/ml in [5] was 19 h. In addition, in [6], the Time was 2.8 h.

With `C[C@H](Nc1nc(N)nc(N)c1C#N)c1nc2cccc(Cl)c2c(=O)n1-c1cccnc1`, the clearance in data set [8] is 25 mL/min/kg; in data set [11], 3.33 mL/min/kg; in data set [16] it was 1.67 mL/min/kg. Moreover, the half-inhibitory concentration (IC50) in data set [2] was 1030 nM; at PI3K p110 beta/p85 alpha, 100 nM; in [3], 72 nM. Further, the EC50 in [10] was 0.9 nM. Also, the Ratio IC50 was determined as 160 in data set [15], 1700 in [21] and 120 in data set [22]. Moreover, the Vd in data set [12] is 1.9 L/kg; in data set [13] it was 0.9 L/kg; in data set [17], 0.5 L/kg. Moreover, the half-life was 2.5 h in data set [18], 5.6 h in data set [19] and 4.9 h in [20]. The bioavailability in data set [14] was 42%. Also, the half-life at 100 ug/ml in [5] was 2.7 h. In [6], the Time is 0.2 h.
